Data published in ChEMBL document CHEMBL3769381 (J Med Chem, 2016).
Active and inactive are the calls of the source. The calls are words filed in the database; no cut-off is given here.

Tests used:
[1] = target: T1, Adenosine receptor A1 (Homo sapiens) (UniProt P30542)
T1 sequence (whole entry): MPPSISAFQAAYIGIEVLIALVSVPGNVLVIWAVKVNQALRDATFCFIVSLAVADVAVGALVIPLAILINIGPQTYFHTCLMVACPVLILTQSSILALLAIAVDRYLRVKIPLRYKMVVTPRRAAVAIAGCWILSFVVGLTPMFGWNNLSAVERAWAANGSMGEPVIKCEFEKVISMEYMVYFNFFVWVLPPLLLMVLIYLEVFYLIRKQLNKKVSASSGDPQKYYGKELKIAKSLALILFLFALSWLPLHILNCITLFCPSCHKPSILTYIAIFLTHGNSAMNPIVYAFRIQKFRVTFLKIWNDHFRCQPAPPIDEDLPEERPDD

[2] = target: T2, Adenosine receptor A2b (Homo sapiens) (UniProt P29275); test: Agonist activity at human Adenosine A2B receptor expressed in yeast cells coexpressed with chimeric GPA1/Galphas at 100 µM after 16 hrs by beta-galactosidase reporter gene assay; type: cell-based
T2 sequence (whole entry): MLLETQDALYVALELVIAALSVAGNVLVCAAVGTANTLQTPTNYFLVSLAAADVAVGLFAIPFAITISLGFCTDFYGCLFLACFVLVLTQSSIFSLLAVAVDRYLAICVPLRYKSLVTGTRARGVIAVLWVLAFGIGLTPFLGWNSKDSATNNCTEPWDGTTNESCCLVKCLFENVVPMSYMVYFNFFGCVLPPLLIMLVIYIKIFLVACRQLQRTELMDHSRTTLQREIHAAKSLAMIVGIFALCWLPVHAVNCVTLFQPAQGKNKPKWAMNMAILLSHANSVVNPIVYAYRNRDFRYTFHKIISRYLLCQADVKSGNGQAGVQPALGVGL
Summary of the method: (§1)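 Yeast (Δfar1, FUS1-lacZ) express A2BR from the GAPDH promoter alongside Gpa1p/Gαs chimera. The OD600 is 0.02 and compound is added in 1% v/v DMSO for 16 h at 30°C. β-Galactosidase is read with ONPG at OD430, normalised as (OD430−OD620)/OD620. […] Three-parameter logistic fit gives EC50 and Emax. Data are from 5-8 independent experiments.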

[3] = target: T1, Adenosine receptor A1 (Homo sapiens); test: Agonist activity at human Adenosine A1 receptor expressed in yeast cells coexpressed with chimeric GPA1/Galphai1 at 100 uM after 16 hrs by beta galactosidase reporter gene assay; type: cell-based
Summary of the method: (§2)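 Human receptor expressed from GAPDH promoter (p426-GPD) in Δfar1 FUS1-lacZ yeast with Gpa1p(1-467) carrying the 5 C-terminal Gα residues. Cells are grown overnight in SD-URA at 30°C, diluted 1:10 and grown 8 h. They are set to OD600 0.02 and given compound at 1% v/v DMSO for 16 h at 30°C. A2A strain is grown in SD-URA-HIS, with 5 mM 3-amino-triazole in treatment media. Read-out: ONPG, (OD430−OD620)/OD620.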

[4] = target: T2, Adenosine receptor A2b (Homo sapiens); test: Binding affinity to human Adenosine A2B receptor expressed in yeast cells coexpressed with GPA1/Galphas; type: cell-based
Summary of the method: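 pKA is derived by non-linear regression of the operational model of agonism applied to 16 h yeast FUS1-lacZ concentration-response data, with A2BR coupled to the GPA1/Gαs chimera.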

[5] = target: T3, Adenosine receptor A2a (Homo sapiens, UniProt P29274); test: Agonist activity at human Adenosine A2A receptor expressed in yeast cells coexpressed with chimeric GPA1/Galphas at 100 uM after 16 hrs by beta-galactosidase reporter gene assay; type: cell-based
T3 sequence (P29274 whole entry): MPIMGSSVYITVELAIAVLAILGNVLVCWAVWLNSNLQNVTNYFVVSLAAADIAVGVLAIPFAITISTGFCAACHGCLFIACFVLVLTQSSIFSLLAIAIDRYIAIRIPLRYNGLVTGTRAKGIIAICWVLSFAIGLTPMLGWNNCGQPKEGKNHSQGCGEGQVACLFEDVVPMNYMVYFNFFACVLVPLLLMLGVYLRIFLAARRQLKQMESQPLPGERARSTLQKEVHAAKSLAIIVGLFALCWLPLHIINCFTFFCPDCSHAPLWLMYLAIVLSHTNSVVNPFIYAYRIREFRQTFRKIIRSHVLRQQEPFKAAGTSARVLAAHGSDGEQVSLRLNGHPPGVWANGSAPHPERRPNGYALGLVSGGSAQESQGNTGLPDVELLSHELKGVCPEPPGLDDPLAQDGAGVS
Summary of the method: as §2

[6] = target: T3, Adenosine receptor A2a
[7] = target: T4, Adenosine receptor A3 (Homo sapiens) (UniProt P0DMS8); test: Agonist activity at human Adenosine A3 receptor transfected in CHO-K1 cells assessed as inhibition of forskolin-stimulated cAMP production after 30 mins by multimode microplate reader analysis relative to total forskolin; type: functional, cell-based; parameters: concentration or dose not given beside the values
T4 sequence (whole entry): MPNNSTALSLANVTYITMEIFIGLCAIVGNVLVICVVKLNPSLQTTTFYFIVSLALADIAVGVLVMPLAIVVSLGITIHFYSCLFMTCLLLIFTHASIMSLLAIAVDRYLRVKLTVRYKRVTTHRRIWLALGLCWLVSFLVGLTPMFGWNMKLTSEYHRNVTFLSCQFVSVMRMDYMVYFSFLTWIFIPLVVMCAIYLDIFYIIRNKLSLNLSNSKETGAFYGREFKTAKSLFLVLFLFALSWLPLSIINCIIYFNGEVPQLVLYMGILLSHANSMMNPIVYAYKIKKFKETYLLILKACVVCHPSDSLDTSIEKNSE
Summary of the method: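 CHO-K1 cells are transiently transfected with receptor (2 µg DNA, FuGene 6) and harvested at 48 h. Cells are resuspended in PBS with 0.1% BSA and 25 µM rolipram, at 2500 cells/well. They are co-incubated with 10 µM forskolin and ligand (10 pM to 1 µM) for 30 min at room temperature. cAMP is measured by LANCE kit. Data are expressed as % of the 10 µM forskolin response.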

[8] = target: T2, Adenosine receptor A2b (Homo sapiens); test: (§3) Agonist activity at human Adenosine A2B receptor expressed in yeast cells coexpressed with chimeric GPA1/Galphas after 16 hrs by beta-galactosidase reporter gene assay; type: cell-based
Summary of the method: (§4)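 Yeast (Δfar1, FUS1-lacZ) express A2BR from the GAPDH promoter alongside Gpa1p/Gαs chimera. The OD600 is 0.02 and compound is added in 1% v/v DMSO for 16 h at 30°C. β-Galactosidase is read with ONPG at OD430, normalised as (OD430−OD620)/OD620. Three-parameter logistic fit gives EC50 and Emax. Data are from 5-8 independent experiments.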

[9] = target: T2, Adenosine receptor A2b (Homo sapiens); test: Agonist activity at human Adenosine A2B receptor expressed in yeast cells coexpressed with chimeric GPA1/Galphas after 16 hrs by beta-galactosidase reporter gene assay relative to NECA; type: cell-based
Summary of the method: as §1

[10] = target: T5, Adenosine receptor A1 (Homo sapiens, UniProt P30542); test: Agonist activity at human Adenosine A1 receptor transfected in CHO-K1 cells assessed as inhibition of forskolin-stimulated cAMP production after 30 mins by multimode microplate reader analysis; type: functional, cell-based
T5 sequence (P30542 whole entry): T1 sequence (whole entry)

[11] = target: T3, Adenosine receptor A2a; test: Agonist activity at human Adenosine A2A receptor expressed in yeast cells coexpressed with chimeric GPA1/Galphas after 16 hrs by beta-galactosidase reporter gene assay; type: cell-based
[12] = target: T4, Adenosine receptor A3 (Homo sapiens); test: (§5) Agonist activity at human Adenosine A3 receptor transfected in CHO-K1 cells assessed as inhibition of forskolin-stimulated cAMP production after 30 mins by multimode microplate reader analysis; type: functional, cell-based
Summary of the method: (§6)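 CHO-K1 cells are transiently transfected with receptor (2 µg DNA, FuGene 6) and harvested at 48 h. They are co-incubated with 10 µM forskolin and ligand (10 pM to 1 µM) for 30 min at room temperature. cAMP is measured by LANCE kit. Data are expressed as % of the 10 µM forskolin response.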

[13] = target: T1, Adenosine receptor A1 (Homo sapiens); remark: listed apart in the source
[14] = target: T5, Adenosine receptor A1; test: Agonist activity at human Adenosine A1 receptor expressed in yeast cells coexpressed with chimeric GPA1/Galphai1 after 16 hrs by beta galactosidase reporter gene assay; type: cell-based
[15] = target: T6, Adenosine receptor A3 (Homo sapiens, UniProt P0DMS8); test: as §5; type: functional, cell-based
T6 sequence (P0DMS8 whole entry): T4 sequence (whole entry)
Summary of the method: as §6

[16] = target: T3, Adenosine receptor A2a; remark: listed apart in the source
[17] = target: T7, Adenosine receptor A2b (Homo sapiens, UniProt P29275); test: as §3; type: cell-based
T7 sequence (P29275 whole entry): T2 sequence (whole entry)
Summary of the method: as §4

[18] = target: T2, Adenosine receptor A2b (Homo sapiens)

Structure (SMILES): O[C@@H]1[C@H](O)[C@@H](CSc2ccccc2F)O[C@H]1n1cnc2c(NC34CC5CC(CC(C5)C3)C4)ncnc21
- pKA [1]: inactive
- Activity [2]: inactive
- Activity [3]: inactive
- pKA [4]: inactive

Structure (SMILES): CN1[C@@H]2CCC[C@H]1C[C@@H](Nc1ncnc3c1ncn3[C@@H]1O[C@H](CO)[C@@H](O)[C@H]1O)C2
- Activity [5]: inactive
- pKA [1]: inactive
- pKA [6]: inactive
- Activity [2]: inactive
- pKA [4]: inactive

Structure (SMILES): CCNC(=O)[C@H]1O[C@@H](n2cnc3c(N4[C@@H]5CCC[C@H]4C[C@H](N(C)C)C5)ncnc32)[C@H](O)[C@@H]1O
- Activity [5]: inactive
- pKA [1]: inactive
- pKA [6]: inactive
- Activity [2]: inactive
- Activity [3]: inactive
- pKA [4]: inactive

Structure (SMILES): CCNC(=O)[C@H]1O[C@@H](n2cnc3c(N[C@H]4C[C@H]5CCC[C@@H](C4)N5C)ncnc32)[C@H](O)[C@@H]1O
- Activity [5]: inactive
- pKA [1]: inactive
- pKA [6]: inactive
- Activity [2]: inactive
- pKA [4]: inactive

Structure (SMILES): CCNC(=O)[C@H]1O[C@@H](n2cnc3c(N)ncnc32)[C@H](O)[C@@H]1O
- pKA [1]: 4.4
- pKA [4]: 4.2
- Activity [7]: -44.1%

Structure (SMILES): CCNC(=O)[C@H]1O[C@@H](n2cnc3c(NC4C5CC6CC(C5)CC4C6)ncnc32)[C@H](O)[C@@H]1O (stereo not given in full)
- pEC50 [8]: inactive
- Emax [9]: inactive
- pKA [1]: 2.4
- pKA [6]: inactive
- IC50 [10]: 0.398 nM
- pEC50 [11]: inactive
- pKA [4]: inactive
- pIC50 [12]: inactive
- log(activity) [13]: 2.4
- EC50 [14]: 15800 nM
- Activity [7]: inactive

Structure (SMILES): CCNC(=O)[C@H]1O[C@@H](n2cnc3c(N4[C@@H]5CCC[C@H]4C[C@H](N)C5)ncnc32)[C@H](O)[C@@H]1O
- Activity [5]: inactive
- pKA [1]: inactive
- pKA [6]: inactive
- Activity [2]: inactive
- Activity [3]: inactive
- pKA [4]: inactive

Structure (SMILES): OC[C@H]1O[C@@H](n2cnc3c(N[C@@H]4CCC[C@H]4O)ncnc32)[C@H](O)[C@@H]1O
- pEC50 [8]: inactive
- Emax [9]: inactive
- pKA [1]: 5.5
- pKA [6]: inactive
- IC50 [10]: 4.37 nM
- pEC50 [11]: inactive
- pKA [4]: inactive
- IC50 [15]: 27.5 nM
- log(activity) [13]: 0.7
- EC50 [14]: 631 nM
- Activity [7]: -35.1%

Structure (SMILES): OC[C@H]1O[C@@H](n2cnc3c(NC45CC6CC(CC(C6)C4)C5)ncnc32)[C@H](O)[C@@H]1O
- pEC50 [8]: inactive
- Emax [9]: inactive
- pKA [1]: 3
- pKA [6]: inactive
- IC50 [10]: 19.1 nM
- pEC50 [11]: inactive
- pKA [4]: inactive
- pIC50 [12]: inactive
- log(activity) [13]: 1.8
- EC50 [14]: 15800 nM
- Activity [7]: inactive

Structure (SMILES): CN1[C@@H]2CCC[C@H]1C[C@@H](Nc1ncnc3c1ncn3[C@@H]1O[C@H](CSc3ccccc3F)[C@@H](O)[C@H]1O)C2
- Activity [5]: inactive
- pKA [1]: inactive
- pKA [6]: inactive
- Activity [2]: inactive
- Activity [3]: inactive
- pKA [4]: inactive

Structure (SMILES): OC[C@H]1O[C@@H](n2cnc3c(N[C@@H]4CCC[C@H]4OCc4ccccc4)ncnc32)[C@H](O)[C@@H]1O
- Emax [9]: inactive
- pKA [1]: 4.9
- pKA [6]: inactive
- pKA [4]: inactive
- Activity [7]: inactive

Structure (SMILES): CCNC(=O)[C@H]1O[C@@H](n2cnc3c(NC45CC6CC(CC(C6)C4)C5)ncnc32)[C@H](O)[C@@H]1O
- pEC50 [8]: inactive
- Emax [9]: inactive
- pKA [1]: 4.2
- pKA [6]: inactive
- IC50 [10]: 2.88 nM
- pEC50 [11]: inactive
- pKA [4]: inactive
- pIC50 [12]: inactive
- log(activity) [13]: 1.2
- EC50 [14]: 3980 nM
- Activity [7]: inactive

Structure (SMILES): CCNC(=O)[C@H]1O[C@@H](n2cnc3c(N[C@@H]4CCC[C@H]4O)ncnc32)[C@H](O)[C@@H]1O
- log(activity) [16]: 0.3
- EC50 [17]: 331000 nM
- Emax [9]: 49.2%
- pKA [1]: 4.8
- pKA [6]: 4.6
- IC50 [10]: 6.17 nM
- EC50 [11]: 5750 nM
- pKA [4]: 4.2
- IC50 [15]: 2.29 nM
- log(activity) [13]: 1.6
- EC50 [14]: 316 nM
- log(activity) [18]: -0.2
- Activity [7]: -37.9%

Structure (SMILES): CCNC(=O)[C@H]1O[C@@H](n2cnc3c(N)nc(NCCc4ccc(CCC(=O)O)cc4)nc32)[C@H](O)[C@@H]1O
- Emax [9]: 59.1%
- pKA [1]: 2.1
- pKA [4]: 3.4

Structure (SMILES): Nc1ncnc2c1ncn2[C@@H]1O[C@H](CO)[C@@H](O)[C@H]1O
- Emax [9]: 70.4%
- pKA [4]: 3.8

Structure (SMILES): CCNC(=O)[C@H]1O[C@@H](n2cnc3c(NC45CC6CC(CC(O)(C6)C4)C5)ncnc32)[C@H](O)[C@@H]1O
- pEC50 [8]: inactive
- Emax [9]: inactive
- pKA [1]: 3.5
- pKA [6]: inactive
- IC50 [10]: 37.2 nM
- pEC50 [11]: inactive
- pKA [4]: inactive
- IC50 [15]: 79.4 nM
- log(activity) [13]: 1
- EC50 [14]: 100000 nM
- Activity [7]: -32.7%

Structure (SMILES): OC[C@H]1O[C@@H](n2cnc3c(NC4CCCC4)nc(Cl)nc32)[C@H](O)[C@@H]1O
- log(activity) [16]: -0.1
- Emax [9]: 30.6%
- pKA [6]: 4.7
- pKA [4]: 4.4
- log(activity) [13]: 0.6
- log(activity) [18]: 3.5
- Activity [7]: -46.6%
